This note sets out measurements from ChEMBL document CHEMBL3774332, “Synthesis, biological evaluation and molecular modeling of pseudo-peptides based statine as inhibitors for human tissue kallikrein 5” (Eur J Med Chem, 2016).

Data set [1] has as its target Kallikrein-5 (Homo sapiens) (UniProt Q9Y337). Put plainly: Inhibition of human KLK5 using Abz-KLRSSKQ-EDDnp as substrate at 10 to 100 uM preincubated for 5 mins followed by substrate addition by spectrofluorimetric analysis. The gist of the method: (§1)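 Residual-activity screen in 50 mM Tris–HCl, pH 7.5. Compound stocks in DMSO:H2O 1:1 were diluted to 10 µM final, and in some runs raised to 100 µM. Inhibitor was incubated with enzyme for 5 min at 37°C. Substrate was then added: Abz-KLRSSKQ-EDDnp for KLK1, KLK5 and KLK6, or Abz-KLYSSKQ-EDDnp for KLK7. Fluorescence was read at ex 320 nm, em 420 nm and compared with an inhibitor-free control.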

The target of data set [2] is Kallikrein-7 (Homo sapiens) (UniProt P49862). Put plainly: Inhibition of human KLK7 using Abz-KLYSSKQ-EDDnp as substrate at 10 to 100 uM preincubated for 5 mins followed by substrate addition by spectrofluorimetric analysis. An outline of the steps: as §1
The target in data set [3] is Kallikrein-6 (Homo sapiens) (UniProt Q92876). Put plainly: Inhibition of human KLK6 using Abz-KLRSSKQ-EDDnp as substrate at 10 to 100 uM preincubated for 5 mins followed by substrate addition by spectrofluorimetric analysis. An outline of the steps:
as §1

Data set [4] can be described thus: Solubility in aqueous buffer solution at >1 uM. It is filed as physicochemical. The gist of the method:
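Solubility was tested in the aqueous assay buffer (50 mM Tris–HCl, pH 7.5) before enzymatic assays, at concentrations above 1.0 µM.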

Data set [5] has as its target Kallikrein-1 (Homo sapiens) (UniProt P06870). Description: Inhibition of human KLK1 using Abz-KLRSSKQ-EDDnp as substrate at 10 to 100 uM preincubated for 5 mins followed by substrate addition by spectrofluorimetric analysis. An outline of the steps: as §1
The target of data set [6] is Kallikrein-6 (Homo sapiens) (UniProt Q92876). Put plainly: Inhibition of human KLK6 using Abz-KLRSSKQ-EDDnp as substrate at 10 uM preincubated for 5 mins followed by substrate addition by spectrofluorimetric analysis. The gist of the method: as §1
The target of data set [7] is Kallikrein-7 (Homo sapiens) (UniProt P49862). Description: Inhibition of human KLK7 using Abz-KLYSSKQ-EDDnp as substrate at 10 uM preincubated for 5 mins followed by substrate addition by spectrofluorimetric analysis. An outline of the steps:
as §1

The target in data set [8] is Kallikrein-1 (Homo sapiens) (UniProt P06870). Description: Inhibition of human KLK1 using Abz-KLRSSKQ-EDDnp as substrate at 10 uM preincubated for 5 mins followed by substrate addition by spectrofluorimetric analysis. An outline of the steps:
as §1

Data set [9] has as its target T1, Kallikrein-5 (Homo sapiens, UniProt Q9Y337).
T1 sequence (Q9Y337 whole entry): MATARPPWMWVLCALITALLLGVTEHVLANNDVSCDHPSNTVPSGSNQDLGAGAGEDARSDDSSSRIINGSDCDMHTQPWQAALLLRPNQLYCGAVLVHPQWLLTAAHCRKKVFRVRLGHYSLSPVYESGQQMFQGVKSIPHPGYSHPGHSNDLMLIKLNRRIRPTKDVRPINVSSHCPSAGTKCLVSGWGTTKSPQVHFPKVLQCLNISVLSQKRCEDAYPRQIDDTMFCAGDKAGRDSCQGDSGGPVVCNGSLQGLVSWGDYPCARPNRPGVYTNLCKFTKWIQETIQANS
Description: Inhibition of human KLK5 using Abz-KLRSSKQ-EDDnp as substrate preincubated for 5 mins followed by substrate addition by spectrofluorimetric analysis. The gist of the method:
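Assay in 50 mM Tris–HCl, pH 7.5, with 0.02 µg human KLK5 and inhibitor incubated 5 min at 37°C before adding Abz-KLRSSKQ-EDDnp. Fluorescence was read at ex 320 nm, em 420 nm. IC50 came from rates at five or more inhibitor concentrations across 0.01–1.0 µM. Values are means ± SD of three independent experiments.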

The target in data set [10] is Kallikrein-5 (Homo sapiens) (UniProt Q9Y337). Description: Inhibition of human KLK5 using Abz-KLRSSKQ-EDDnp as substrate at 10 uM preincubated for 5 mins followed by substrate addition by spectrofluorimetric analysis. An outline of the steps:
as §1

For data set [11], the target named is T1, Kallikrein-5. Description: Competitive inhibition of human KLK5 using Abz-KLRSSKQ-EDDnp as substrate preincubated for 5 mins followed by substrate addition by Lineweaver-Burk plot analysis. The gist of the method:
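Human KLK5 (0.02 µg) was preincubated with inhibitor for 5 min at 37°C in 50 mM Tris–HCl, pH 7.5. Reaction was started with FRET substrate Abz-KLRSSKQ-EDDnp and read by fluorescence (ex 320 nm, em 420 nm). Initial rates were measured without inhibitor and at four inhibitor concentrations. Ki was taken as the x-intercept of 1/V0 versus inhibitor concentration at constant substrate. Mode was assigned from Lineweaver–Burk plots.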

For data set [12], the target named is Kallikrein-7 (Homo sapiens) (UniProt P49862). Put plainly: Inhibition of human KLK7 using Abz-KLYSSKQ-EDDnp as substrate at >1 uM preincubated for 5 mins followed by substrate addition by spectrofluorimetric analysis.
In data set [13] the target is Kallikrein-6 (Homo sapiens) (UniProt Q92876). Description: Inhibition of human KLK6 using Abz-KLRSSKQ-EDDnp as substrate at >1 uM preincubated for 5 mins followed by substrate addition by spectrofluorimetric analysis.
For data set [14], the target named is Kallikrein-5 (Homo sapiens) (UniProt Q9Y337). Put plainly: Inhibition of human KLK5 using Abz-KLRSSKQ-EDDnp as substrate at >1 uM preincubated for 5 mins followed by substrate addition by spectrofluorimetric analysis.
For data set [15], the target named is Kallikrein-1 (Homo sapiens) (UniProt P06870). Description: Inhibition of human KLK1 using Abz-KLRSSKQ-EDDnp as substrate at >1 uM preincubated for 5 mins followed by substrate addition by spectrofluorimetric analysis.

The structures appear in SMILES notation. pIC50, pKi: −log10 of the molar value. Calls of active or inactive are those of the source. No cut-off for these calls is given here.

Usually pIC50 stands for −log10 of the IC50, conventionally taken in molar units. A lower pIC50 goes with a large IC50. As usually defined, the pKi is −log10 of the Ki, conventionally taken in molar units. Read a high pKi as a small Ki.

Chain of Kallikrein-1 (Homo sapiens) (P06870 25-262 limits assumed): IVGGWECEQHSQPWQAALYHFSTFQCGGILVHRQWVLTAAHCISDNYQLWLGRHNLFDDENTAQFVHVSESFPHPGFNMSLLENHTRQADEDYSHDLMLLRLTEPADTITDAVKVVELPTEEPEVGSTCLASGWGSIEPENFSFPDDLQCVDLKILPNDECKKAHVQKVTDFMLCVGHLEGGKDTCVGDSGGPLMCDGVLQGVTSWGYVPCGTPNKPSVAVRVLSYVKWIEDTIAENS
Chain of Kallikrein-7 (Homo sapiens) (P49862 30-253 limits assumed): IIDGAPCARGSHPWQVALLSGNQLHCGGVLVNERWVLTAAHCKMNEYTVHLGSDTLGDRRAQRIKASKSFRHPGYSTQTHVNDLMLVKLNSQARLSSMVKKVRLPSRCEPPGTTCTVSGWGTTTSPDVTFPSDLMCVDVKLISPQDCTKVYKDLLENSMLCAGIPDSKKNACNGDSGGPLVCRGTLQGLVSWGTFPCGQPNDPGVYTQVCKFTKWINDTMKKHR

`CC(C)[C@H](NC(=O)C[C@H](O)[C@H](Cc1ccccc1)NC(=O)OC(C)(C)C)C(=O)O`: the inhibition result in data set [1], in [2], in data set [3] and in data set [5] was “inactive” each time. In data set [4], the solubility entry is recorded as “soluble”.
For the compound `COC(=O)[C@@H]1CCCN1C(=O)C[C@H](O)[C@H](Cc1ccccc1)NC(=O)OC(C)(C)C`, the inhibition result in data set [6], in data set [7] and in data set [8] was “inactive” each time. Moreover, the solubility result in [4] is on record as “soluble”. At Kallikrein-5 [9], this compound had a pIC50 of 6.91. Also, the inhibition result in data set [10] is “Active”. Further, on Kallikrein-5 [11], the pKi is 6.89.
In the case of `CC(C)(C)OC(=O)N[C@@H](Cc1ccccc1)[C@@H](O)CC(=O)N[C@@H](Cc1ccccc1)C(=O)O`, the inhibition result in data set [1], in [2], in [3] and in data set [5] was “inactive” each time. The solubility entry in [4] is reported as “soluble”.
Turning to `CC(C)(C)OC(=O)N[C@@H](Cc1ccccc1)[C@@H](O)CC(=O)N1CCC[C@H]1C(=O)N[C@H]1CO[C@H]2[C@@H]1OC[C@H]2OCc1ccccc1`, the inhibition result in data set [12], in data set [13], in data set [14] and in [15] was “inactive” throughout. In addition, the solubility result in [4] is recorded as “Insoluble”.
As to `COC(=O)[C@@H](NC(=O)C[C@H](O)[C@H](Cc1ccccc1)NC(=O)OC(C)(C)C)C(C)C`, the inhibition result in [6], in [7] and in data set [8] was “inactive” in each case. The solubility entry in data set [4] is on record as “soluble”. The compound further showed a pIC50 on Kallikrein-5 [9] of 6.94. The inhibition entry in data set [10] is “Active”. Also, on Kallikrein-5 [11], the pKi was 6.89.
On to `CC(C)(C)OC(=O)N[C@@H](Cc1ccccc1)[C@@H](O)CC(=O)N1CCC[C@H]1C(=O)O`, for which the inhibition entry in [1], in data set [2], in [3] and in [5] was “inactive” throughout. Moreover, in data set [4], the solubility result is “soluble”.
In the case of `COC(=O)[C@H](Cc1ccccc1)NC(=O)C[C@H](O)[C@H](Cc1ccccc1)NC(=O)OC(C)(C)C`, the inhibition entry in [6], in data set [7] and in data set [8] was “inactive” in each case. In data set [4], the solubility result is “soluble”. Further, the pIC50 on Kallikrein-5 [9] is 6.95. Besides, in data set [10], the inhibition entry was “Active”. The pKi at Kallikrein-5 [11] is 6.92.
For the compound `CC(C)(C)OC(=O)N[C@@H](Cc1ccccc1)[C@@H](O)CC(=O)N[C@@H](Cc1ccccc1)C(=O)N[C@H]1CO[C@H]2[C@@H]1OC[C@H]2OCc1ccccc1`, the inhibition entry in data set [12], in [13], in [14] and in [15] was “inactive” each time. Further, the solubility entry in data set [4] was “Insoluble”.
`CC(C)[C@H](NC(=O)C[C@H](O)[C@H](Cc1ccccc1)NC(=O)OC(C)(C)C)C(=O)N[C@H]1CO[C@H]2[C@@H]1OC[C@H]2OCc1ccccc1`: the inhibition entry in [12], in data set [13], in data set [14] and in data set [15] was “inactive” in each case. Also, the solubility result in data set [4] was “Insoluble”.
